The source made the active and inactive calls. The calls are words filed in the database; no cut-off is given here.
What was measured:
MDA-MB-468 [1] = assay: Antitumor activity against human MDA-MB-468 cells xenografted in mouse assessed as reduction in mYC expression at 10 mg/kg, sc measured at 14 to 26 days by IHC analysis; conditions: time 14-26 day
P493-6 [2] = assay: Downregulation of CDK2 mRNA expression in human P493-6 cells at 25 uM incubated for 12 hrs by qRT-PCR analysis; format: functional, cell-based
Method in brief: (§1)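 Cells (500,000/well) were cultured with or without 25 µM for the indicated time. Total RNA was extracted with TRIzol and reverse-transcribed. qPCR used SYBR green with target-gene primers, reported as ΔΔCT.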

P493-6 [3] = assay: Antiproliferative activity against human P493-6 cells expressing MYC assessed as inhibition of cell proliferation at 25 uM incubated for 96 hrs by cell titer glo assay; format: functional, cell-based
Method in brief: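 P493-6 cells, either untreated (high MYC) or MYC-off after 0.1 µg/mL tetracycline for 72 h, were exposed to 25 µM for 96 h. Read-out was % survival by CellTiter-Glo luminescence. Mean ± SD, n = 6, unpaired t-test.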

P493-6 [4] = assay: Induction of apoptosis in human P493-6 cells assessed as effect on PARP level at 50 uM incubated for 24 hrs
[5] = target: T1, c-Myc/c-Max (Homo sapiens) (UniProt P01106+P61244); assay: Disruption of MYC-MAX heterodimerization in human P493-6 cells incubated for 12 hrs; format: cell-based
T1 sequence (P01106 whole entry): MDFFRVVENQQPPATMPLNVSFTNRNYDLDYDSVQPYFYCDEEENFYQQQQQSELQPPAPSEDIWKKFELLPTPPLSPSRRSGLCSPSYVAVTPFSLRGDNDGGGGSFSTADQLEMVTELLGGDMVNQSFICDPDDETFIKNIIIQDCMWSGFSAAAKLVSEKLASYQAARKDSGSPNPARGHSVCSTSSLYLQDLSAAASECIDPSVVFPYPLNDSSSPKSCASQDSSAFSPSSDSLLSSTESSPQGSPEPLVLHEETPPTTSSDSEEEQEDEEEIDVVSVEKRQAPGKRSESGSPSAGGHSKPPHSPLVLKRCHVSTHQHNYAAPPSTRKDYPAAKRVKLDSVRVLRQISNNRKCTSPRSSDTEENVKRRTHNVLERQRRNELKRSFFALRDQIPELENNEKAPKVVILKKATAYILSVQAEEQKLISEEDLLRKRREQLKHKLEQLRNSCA
T1 sequence (P61244 2-160 partner limits assumed): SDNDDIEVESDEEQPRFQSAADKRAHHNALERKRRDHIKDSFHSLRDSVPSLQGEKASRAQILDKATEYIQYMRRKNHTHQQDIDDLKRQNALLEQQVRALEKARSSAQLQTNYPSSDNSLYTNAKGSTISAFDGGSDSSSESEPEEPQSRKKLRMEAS
Method in brief: (§2)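 Cells were given 25 µM or DMSO for 0, 3, 5 and 12 h. Cytoplasmic and nuclear lysate fractions were pooled. 2 mg protein was immunoprecipitated with MYC antibody overnight, then protein A/G beads for 4 h at 4 °C. Bound MAX was detected by western blot and quantified relative to MYC; MAX input was also measured.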

MDA-MB-468 [6] = assay: Induction of apoptosis in human MDA-MB-468 cells cultured as 3D spheroids assessed as inhibition of cell growth incubated for 5 days; format: functional, cell-based; conditions: time 5.0 day
Method in brief: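 Cells plated at 4000 per well in low-attachment 24-well plates and grown in Mammocult medium for 48 h to form mammospheres. Spheres then exposed to 25 uM compound for 5 days, with untreated control wells. Read-out was imaging of the mammospheres formed.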

P493-6 [7] = assay: Downregulation of CCNA2 mRNA expression in human P493-6 cells at 25 uM incubated for 12 hrs by qRT-PCR analysis; format: functional, cell-based
Method in brief: as §1

[8] = Induction of apoptosis in human P493-6 cells assessed as late apoptotic cells at 25 uM incubated for 24 hrs by Annexin V/PI staining based flow cytometry analysis (reference value: 6.52 %); format: functional
[9] = Antiproliferative activity against human P493-6 cells expressing MYC assessed as inhibition of cell proliferation incubated for 96 hrs by cell titer glo assay; format: functional, cell-based; conditions: P493-6, 96 h
Method in brief: (§3)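 P493-6 cells (3000/well, RPMI) were seeded overnight at 37 °C, then given compounds at final 0.14–100 µM for 96 h. MYC-off cells were pretreated with 0.1 µg/mL tetracycline for 72 h. Read-out was CellTiter-Glo luminescence after equilibration to room temperature. IC50 was determined in high-MYC and MYC-off cells.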

P493-6 [10] = assay: Downregulation of CDC25C mRNA expression in human P493-6 cells at 25 uM incubated for 12 hrs by qRT-PCR analysis; format: functional, cell-based
Method in brief: as §1

P493-6 [11] = assay: Downregulation of CDK1 mRNA expression in human P493-6 cells at 25 uM incubated for 12 hrs by qRT-PCR analysis; format: functional, cell-based
Method in brief: as §1

MDA-MB-468 [12] = assay: Downregulation of CDC25A mRNA expression in human MDA-MB-468 cells at 25 uM incubated for 12 hrs by qRT-PCR analysis; format: functional, cell-based
Method in brief: as §1

MDA-MB-468 [13] = assay: Downregulation of CDK2 mRNA expression in human MDA-MB-468 cells at 25 uM incubated for 12 hrs by qRT-PCR analysis; format: functional, cell-based
Method in brief: as §1

[14] = target: T1, c-Myc/c-Max (Homo sapiens); assay: Disruption of MYC-MAX interaction in human MDA-MB-468 cells at 25 uM incubated for 12 hrs by proximity ligation assay
[15] = target: T1, c-Myc/c-Max (Homo sapiens); assay: Disruption of MYC-MAX interaction in human P493-6 cells at 25 uM incubated for 3 to 12 hrs by Western blot analysis; format: cell-based; conditions: time 3-12 hrs
Method in brief: as §2

MDA-MB-468 [16] = assay: Downregulation of E2F2 mRNA expression in human MDA-MB-468 cells at 25 uM incubated at 48 hrs by qRT-PCR analysis; format: functional, cell-based
Method in brief: as §1

MDA-MB-468 [17] = assay: Downregulation of CDC25C mRNA expression in human MDA-MB-468 cells at 25 uM incubated at 48 hrs by qRT-PCR analysis; format: functional, cell-based
Method in brief: as §1

[18] = target: T1, c-Myc/c-Max (Homo sapiens); assay: Disruption of MYC-MAX interaction in human MDA-MB-468 cells at 25 uM incubated for 3 to 12 hrs by immunofluorescence analysis; format: cell-based; conditions: time 3-12 hrs
MDA-MB-468 [19] = assay: Downregulation of E2F1 mRNA expression in human MDA-MB-468 cells at 25 uM incubated at 48 hrs by qRT-PCR analysis; format: functional, cell-based
Method in brief: as §1

MDA-MB-468 [20] = assay: Antitumor activity against human MDA-MB-468 cells xenografted in mouse assessed as tumor growth inhibition at 10 mg/kg, po measured at 14 to 26 days by elliptical measurement method based caliper analysis; format: functional, organism-based; conditions: time 14-26 day
[21] = Induction of apoptosis in human P493-6 cells assessed as necrotic cells at 50 uM incubated for 24 hrs by Annexin V/PI staining based flow cytometry analysis (reference value: 0.11 %); format: functional
MDA-MB-468 [22] = assay: Antiproliferative activity against human MDA-MB-468 cells assessed as cell viability incubated for 96 hrs by MTT assay; format: functional, cell-based; conditions: MDA-MB-468, 96 h
Method in brief: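 Adherent cells (2000/well) attached overnight, then exposed to compounds at 0.14–100 µM for 96 h in DMEM with 10% FBS. MTT at 0.5 mg/mL for 4 h in the dark, formazan dissolved in DMSO, absorbance at 570 nm. Compounds were freshly prepared in DMSO, with DMSO below 1%.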

[23] = Antiproliferative activity against tetracycline-treated human P493-6 cells expressing MYC assessed as inhibition of cell proliferation incubated for 96 hrs by cell titer glo assay; format: functional, cell-based; conditions: P493-6, 96 h
Method in brief: as §3

[24] = target: T1, c-Myc/c-Max (Homo sapiens); assay: Disruption of MYC-MAX interaction in human P493-6 cells assessed as reduction in myc level at 25 uM; format: cell-based
P493-6 [25] = assay: Downregulation of CDC25A mRNA expression in human P493-6 cells at 25 uM incubated for 12 hrs by qRT-PCR analysis; format: functional, cell-based
Method in brief: as §1

P493-6 [26] = assay: Downregulation of E2F2 mRNA expression in human P493-6 cells at 25 uM incubated for 12 hrs by qRT-PCR analysis; format: functional, cell-based
Method in brief: as §1

MDA-MB-468 [27] = assay: Antitumor activity against human MDA-MB-468 cells xenografted in mouse assessed as upregulation of caspase-3 expression at 10 mg/kg, sc measured at 14 to 26 days by IHC analysis; conditions: time 14-26 day
[28] = Induction of apoptosis in human P493-6 cells assessed as early apoptotic cells at 50 uM incubated for 24 hrs by Annexin V/PI staining based flow cytometry analysis (reference value: 2.52 %); format: functional

Activity [5]: Active
Activity [14]: Active
Activity [15]: Active
Activity [18]: Active
IC50 (MDA-MB-468 [22]): 13.5 µM
Activity [24]: Active
SMILES: N#Cc1cc2c(-c3ccc(Cl)cc3)nn(-c3ccccc3)c2[nH]c1=O
Activity (MDA-MB-468 [1]): Active
Activity (P493-6 [2]): Active
Activity (P493-6 [3]): Active
Activity (P493-6 [4]): Active
Activity (MDA-MB-468 [6]): Active
Activity (P493-6 [7]): Active
Activity [8]: 11.3%
IC50 [9]: 15.2 µM
Activity (P493-6 [10]): Active
Activity (P493-6 [11]): Active
Activity (MDA-MB-468 [12]): Active
Activity (MDA-MB-468 [13]): Active
Activity (MDA-MB-468 [16]): Active
Activity (MDA-MB-468 [17]): Active
Activity (MDA-MB-468 [19]): Active
TGI (MDA-MB-468 [20]): Active
Activity [21]: 0.11%
IC50 [23]: 58.9 µM
Activity (P493-6 [25]): Active
Activity (P493-6 [26]): Active
Activity (MDA-MB-468 [27]): Active
Activity [28]: 5.11%
